Reference: ChEMBL document CHEMBL4138133, “2,3-Dihydro-3β-methoxy Withaferin-A Protects Normal Cells against Stress: Molecular Evidence of Its Potent Cytoprotective Activity” (J Nat Prod, 2017)
Active and inactive are the calls of the source. No cut-off for these calls is given here.

Tests used:
TIG-3 [1] = assay: Cytoprotective activity against H2O2-induced oxidative stress in human TIG3 cells assessed as increase in full length PARP level at 0.3 uM pretreated with H2O2 for 2 hrs followed by compound addition by immunoblot analysis; assay type: functional, cell-based
Summary of the method: (§1)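 TIG-3 cells stressed with H2O2 (500 μM, 2 h), then recovered in medium containing 0.3 or 0.6 μM compound. Lysed in NP40 buffer; 10−20 μg protein immunoblotted for pAkt Ser473, p-p38 Thr180/Tyr182, p-p44/42 Thr202/Tyr204, β-catenin, survivin, Bcl-2 or full-length PARP-1. Triplicate experiments.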

TIG-3 [2] = assay: Cytotoxicity against human TIG3 cells assessed as cell death at 1 uM after 48 hrs relative to control; assay type: cell-based; conditions: tig-3, 48 h
Summary of the method: (§2)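 Normal human fibroblasts (TIG-3, WI38) exposed to serially increasing compound concentrations (0.15 to 50 μM) for 48 or 72 h. Viability scored against untreated control. Triplicate experiments.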

WI-38 [3] = assay: Cytotoxicity against human WI38 cells assessed as cell death at 1 uM after 48 hrs relative to control; assay type: cell-based; conditions: wi-38, 48 h; summary of the method: as §2
TIG-3 [4] = assay: Cytotoxicity against human TIG3 cells assessed as inhibition of colony formation at 0.1 to 0.3 uM by crystal violet staining based assay; assay type: cell-based; conditions: tig-3, 0.3 µM
Summary of the method: (§3)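 Cells seeded at 500 per well and grown about 2 weeks in compound-supplemented medium, with medium changed every fourth day. Colonies fixed, stained and counted. Triplicate; Student's t test.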

WI-38 [5] = assay: Cytotoxicity against human WI38 cells assessed as inhibition of colony formation at 0.1 to 0.3 uM by crystal violet staining based assay; assay type: cell-based; conditions: wi-38, 0.3 µM; summary of the method: as §3
TIG-3 [6] = assay: Cytotoxicity against human TIG3 cells assessed as cell death at 0.6 uM; assay type: cell-based; conditions: tig-3, 0.6 µM
Summary of the method: (§4)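 Phase-contrast microscopy of morphology of control and treated normal human TIG-3 fibroblasts.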

TIG-3 [7] = assay: Cytotoxicity against human TIG3 cells assessed as induction of morphological changes at 0.3 to 1.5 uM after 48 hrs by phase contrast microscopy; assay type: cell-based; conditions: tig-3, 48 h; summary of the method: as §4
TIG-3 [8] = assay: Cytotoxicity against human TIG3 cells assessed as decrease in ROS generation at 1.5 to 3 uM after 48 hrs; assay type: cell-based; conditions: tig-3, 48 h
TIG-3 [9] = assay: Cytotoxicity against human TIG3 cells assessed as induction of senescence at 64 population doubling at 0.1 uM; assay type: cell-based; conditions: tig-3, 0.1 µM
TIG-3 [10] = assay: Induction of oxidative stress against human TIG3 cells assessed as increase in CARF mRNA levels by RT-PCR analysis; assay type: cell-based
Summary of the method: (§5)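 Total RNA from treated TIG-3 cells; cDNA from 2 μg RNA; PCR 95 °C 10 min, 30 cycles (95 °C 45 s, 58 °C 1 min, 72 °C 45 s), 72 °C 10 min; products on 0.8% agarose, band densitometry; three independent experiments.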

TIG-3 [11] = assay: Induction of oxidative stress in human TIG3 cells assessed as increase in GADD45alpha mRNA levels by RT-PCR analysis; assay type: cell-based; summary of the method: as §5
TIG-3 [12] = assay: Effect on mortalin expression level in human TIG3 cells at 0.3 to 3 uM by immuno fluorescence analysis; assay type: ADME, cell-based; conditions: tig-3, 3 µM
Summary of the method: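 Methanol-fixed (chilled absolute methanol) TIG-3 fibroblasts treated with Wi-A or 3βmWi-A; immunofluorescence staining with antibodies, imaged by epifluorescence microscopy; signal quantitated from three independent experiments.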

TIG-3 [13] = assay: Decrease in keap1 expression level in human TIG3 cells at 0.3 to 3 uM by immunoblot analysis; assay type: ADME, cell-based; conditions: tig-3, 3 µM
Summary of the method: (§6)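 TIG-3 cells treated with compound, lysed in NP40 buffer (centrifuged 20 min, 4 °C); 10−20 μg protein immunoblotted for indicated proteins; band quantitation from three independent experiments, Student's t or Mann−Whitney test.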

TIG-3 [14] = assay: Decrease in Nrf2 expression level in human TIG3 cells at 0.3 to 3 uM by immunoblot analysis; assay type: ADME, cell-based; conditions: tig-3, 3 µM; summary of the method: as §6
TIG-3 [15] = assay: Induction of oxidative stress in human TIG3 cells assessed as increase in CARF expression level at 0.6 uM by immunoblot analysis; assay type: cell-based; conditions: tig-3, 0.6 µM; summary of the method: as §6
TIG-3 [16] = assay: Induction of oxidative stress in human TIG3 cells assessed as increase in p53 expression level at 0.6 uM by immunoblot analysis; assay type: cell-based; conditions: tig-3, 0.6 µM; summary of the method: as §6
TIG-3 [17] = assay: Induction of apoptosis in human TIG3 cells assessed as decrease in Bcl2 levels at 0.3 to 3 uM by immunoblot analysis; assay type: cell-based; conditions: tig-3, 3 µM
Summary of the method: (§7)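 TIG-3 cells treated with compound without added stress. Lysed in NP40 buffer; 10−20 μg protein immunoblotted for Bcl-2 and Bax. Band intensities quantified from three independent sets.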

TIG-3 [18] = assay: Induction of apoptosis in human TIG3 cells assessed as increase in Bax levels at 0.3 to 3 uM by immunoblot analysis; assay type: cell-based; conditions: tig-3, 3 µM; summary of the method: as §7
TIG-3 [19] = assay: Cytoprotective activity against H2O2-induced oxidative stress in human TIG3 cells assessed as increase in cell survival at 3 uM pretreated with H2O2 for 2 hrs followed by compound addition measured after 2 days by crystal violet staining based assay; assay type: functional
TIG-3 [20] = assay: Cytoprotective activity against H2O2-induced oxidative stress in human TIG3 cells assessed as decrease in p53 level pretreated with H2O2 for 2 hrs followed by compound addition by immuno fluorescence staining based assay; assay type: functional, cell-based
TIG-3 [21] = assay: Cytoprotective activity against H2O2-induced oxidative stress in human TIG3 cells assessed as decrease in CARF level pretreated with H2O2 for 2 hrs followed by compound addition by immuno fluorescence staining based assay; assay type: functional, cell-based
TIG-3 [22] = assay: Cytoprotective activity against UV irradiation-induced stress in human TIG3 cells assessed as decrease in p53 level irradiated with 50 mJ/cm2 of UV radiations followed by compound addition by immuno fluorescence staining based assay; assay type: functional, cell-based
TIG-3 [23] = assay: Cytoprotective activity against UV irradiation-induced stress in human TIG3 cells assessed as decrease in CARF level irradiated with 50 mJ/cm2 of UV radiations followed by compound addition by immuno fluorescence staining based assay; assay type: functional, cell-based
[24] = target: RAC-alpha serine/threonine-protein kinase (Homo sapiens) (UniProt P31749); assay: Induction of Akt phosphorylation at Ser473 residues in H2O2 treated human TIG3 cells at 0.3 uM pretreated with H2O2 for 2 hrs followed by compound addition by immunoblot analysis; summary of the method: as §1
Sequence of RAC-alpha serine/threonine-protein kinase (Homo sapiens) (P31749 whole entry): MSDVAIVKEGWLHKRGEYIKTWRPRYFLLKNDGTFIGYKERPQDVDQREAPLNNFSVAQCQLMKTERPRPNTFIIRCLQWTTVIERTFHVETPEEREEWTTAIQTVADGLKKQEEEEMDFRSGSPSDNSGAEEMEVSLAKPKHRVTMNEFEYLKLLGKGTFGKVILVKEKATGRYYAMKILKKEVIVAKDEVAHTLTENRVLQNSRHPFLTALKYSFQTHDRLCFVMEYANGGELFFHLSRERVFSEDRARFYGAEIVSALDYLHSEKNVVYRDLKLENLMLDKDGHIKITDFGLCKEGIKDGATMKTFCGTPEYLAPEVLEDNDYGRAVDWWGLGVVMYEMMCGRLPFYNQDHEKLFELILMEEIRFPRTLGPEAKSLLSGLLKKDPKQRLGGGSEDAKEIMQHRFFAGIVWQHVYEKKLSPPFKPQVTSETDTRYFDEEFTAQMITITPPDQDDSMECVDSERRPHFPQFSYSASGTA

[25] = target: MAP kinase p38 (Homo sapiens) (UniProt O15264+Q15759+Q16539+P53778); assay: Induction of p38 MAPK phosphorylation at Thr180/Tyr182 residues in H2O2 treated human TIG3 cells at 0.3 uM pretreated with H2O2 for 2 hrs followed by compound addition by immunoblot analysis; summary of the method: as §1
[26] = target: Mitogen-activated protein kinase 3 (Homo sapiens) (UniProt P27361); assay: Induction of ERK1 phosphorylation at Thr202 residues in H2O2 treated human TIG3 cells at 0.3 uM pretreated with H2O2 for 2 hrs followed by compound addition by immunoblot analysis; summary of the method: as §1
Sequence of Mitogen-activated protein kinase 3 (Homo sapiens) (P27361 whole entry): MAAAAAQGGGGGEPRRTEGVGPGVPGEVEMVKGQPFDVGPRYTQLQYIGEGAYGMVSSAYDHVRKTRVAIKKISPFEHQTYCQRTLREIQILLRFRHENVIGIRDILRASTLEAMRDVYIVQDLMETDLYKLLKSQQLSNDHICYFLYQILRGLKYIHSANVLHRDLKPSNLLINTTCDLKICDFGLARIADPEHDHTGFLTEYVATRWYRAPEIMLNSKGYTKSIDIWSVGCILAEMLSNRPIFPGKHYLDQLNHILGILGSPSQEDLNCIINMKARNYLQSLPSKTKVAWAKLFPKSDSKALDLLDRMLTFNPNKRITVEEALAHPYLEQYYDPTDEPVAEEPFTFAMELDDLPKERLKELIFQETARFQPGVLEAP

[27] = target: Mitogen-activated protein kinase 1 (Homo sapiens) (UniProt P28482); assay: Induction of ERK2 phosphorylation at Tyr204 residues in H2O2 treated human TIG3 cells at 0.3 uM pretreated with H2O2 for 2 hrs followed by compound addition by immunoblot analysis; summary of the method: as §1
Sequence of Mitogen-activated protein kinase 1 (Homo sapiens) (P28482 whole entry): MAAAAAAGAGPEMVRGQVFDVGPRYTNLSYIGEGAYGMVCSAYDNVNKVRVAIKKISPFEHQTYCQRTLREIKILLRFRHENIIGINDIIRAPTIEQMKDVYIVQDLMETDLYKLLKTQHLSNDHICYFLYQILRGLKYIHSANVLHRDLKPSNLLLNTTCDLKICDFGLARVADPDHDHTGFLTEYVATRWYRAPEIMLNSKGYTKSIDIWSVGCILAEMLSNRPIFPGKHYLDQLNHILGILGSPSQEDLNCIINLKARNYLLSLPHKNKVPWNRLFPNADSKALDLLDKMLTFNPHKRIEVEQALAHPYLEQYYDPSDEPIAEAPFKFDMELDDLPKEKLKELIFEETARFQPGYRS

[28] = target: RAC-alpha serine/threonine-protein kinase (Homo sapiens) (UniProt P31749); assay: Induction of AKT-mediated beta-catenin expression level in H2O2 treated human TIG3 cells at 0.3 uM pretreated with H2O2 for 2 hrs followed by compound addition by immunoblot analysis; summary of the method: as §1
Homo sapiens = species on record: Homo sapiens; assay: Induction of AKT/p38/p44 MAPK-mediated survivin expression level in H2O2 treated human TIG3 cells at 0.3 uM pretreated with H2O2 for 2 hrs followed by compound addition by immunoblot analysis; summary of the method: as §1
TIG-3 [29] = assay: Cytoprotective activity against H2O2-induced oxidative stress in human TIG3 cells assessed as increase in Bcl2 level at 0.3 uM pretreated with H2O2 for 2 hrs followed by compound addition by immunoblot analysis; assay type: functional, cell-based; summary of the method: as §1

## CC1=C(CO)C(=O)O[C@@H]([C@@H](C)[C@H]2CC[C@H]3[C@@H]4C[C@H]5O[C@]56[C@@H](O)C=CC(=O)[C@]6(C)[C@H]4CC[C@]23C)C1 [WITHAFERIN A]
TIG-3 [1]
  Activity: inactive
TIG-3 [2]
  Activity: 90%
WI-38 [3]
  Activity: 90%
TIG-3 [4]
  Activity: Toxic
WI-38 [5]
  Activity: Toxic
TIG-3 [6]
  Activity: Toxic
TIG-3 [7]
  Activity: Toxic
TIG-3 [8]
  Activity: Toxic
TIG-3 [9]
  Activity: Toxic
TIG-3 [10]
  Activity: Toxic
TIG-3 [11]
  Activity: Toxic
TIG-3 [12]
  Activity: Toxic
TIG-3 [13]
  Activity: Toxic
TIG-3 [14]
  Activity: Toxic
TIG-3 [15]
  Activity: Toxic
TIG-3 [16]
  Activity: Toxic
TIG-3 [17]
  Activity: Toxic
TIG-3 [18]
  Activity: Toxic
TIG-3 [19]
  Activity: inactive
TIG-3 [20]
  Activity: inactive
TIG-3 [21]
  Activity: inactive
TIG-3 [22]
  Activity: inactive
TIG-3 [23]
  Activity: inactive
[24]
  Activity: Active
[25]
  Activity: Active
[26]
  Activity: Active
[27]
  Activity: Active
[28]
  Activity: Active
Homo sapiens
  Activity: Active
TIG-3 [29]
  Activity: inactive
